Measured values as given in ChEMBL document CHEMBL5058577, “EUbOPEN Chemogenomics Library 2 (Multiplex)” (2022).

System: U2OS
Test: Multiplex assay against U2OS
Type: toxicity, cell-based
Conditions: human
Method in brief: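 At seeding, live cells were stained with Hoechst33342, BioTracker Green Microtubule Cytoskeleton Dye, MitoTracker Red and Annexin V Alexa Fluor 680. After compound addition they were imaged on a CQ1 microscope at 37°C and 5% CO2, and CellPathfinder machine-learning gating sorted them into Hoechst high-intensity objects or normal cells, with normal cells further split into healthy, pyknosed or fragmented nuclei and pyknosed cells into mitotic or apoptotic. Tubulin, mitochondrial-mass and membrane-permeability phenotypes are given as per cents of cells with healthy nuclei.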

[1] = 12 h, 1 µM, compound concentration 1 uM, replicate 1
[2] = 12 h, 1 µM, compound concentration 1 uM, replicate 2
[3] = 12 h, 10 µM, compound concentration 10 uM, replicate 1
[4] = 12 h, 10 µM, compound concentration 10 uM, replicate 2
[5] = 24 h, 1 µM, compound concentration 1 uM, replicate 1
[6] = 24 h, 1 µM, compound concentration 1 uM, replicate 2
[7] = 24 h, 10 µM, compound concentration 10 uM, replicate 1
[8] = 24 h, 10 µM, compound concentration 10 uM, replicate 2
[9] = 48 h, 1 µM, compound concentration 1 uM, replicate 1
[10] = 48 h, 1 µM, compound concentration 1 uM, replicate 2
[11] = 48 h, 10 µM, compound concentration 10 uM, replicate 1
[12] = 48 h, 10 µM, compound concentration 10 uM, replicate 2

Br.CS(=O)(=O)Nc1c(O)ccc2c1CCCC2C1=NCCN1 (centres undefined)
Population Apoptotic (%) [1]: 63%
Population Fragmented Nuclei (%) [1]: 20%
Population Healthy Nuclei (%) [1]: 75%
Population Hoechst High Intensity Objects (%) [1]: 2%
Population Membrane Permeable-Phenotype (%) [1]: 3%
Population Mitochondria Different-Phenotype (%) [1]: 2%
Population Mitotic Cells (%) [1]: 36%
Population Normal (%) [1]: 97%
Population Pyknosed Nuclei (%) [1]: 3%
Population Tubulin-Different-Phenotype (%) [1]: 2%
Total Cell Count [1]: 288
Population Apoptotic (%) [2]: 80%
Population Fragmented Nuclei (%) [2]: 13%
Population Healthy Nuclei (%) [2]: 82%
Population Hoechst High Intensity Objects (%) [2]: 0%
Population Membrane Permeable-Phenotype (%) [2]: 5%
Population Mitochondria Different-Phenotype (%) [2]: 1%
Population Mitotic Cells (%) [2]: 20%
Population Normal (%) [2]: 100%
Population Tubulin-Different-Phenotype (%) [2]: 1%
Total Cell Count [2]: 151
Population Apoptotic (%) [3]: 69%
Population Fragmented Nuclei (%) [3]: 36%
Population Healthy Nuclei (%) [3]: 57%
Population Hoechst High Intensity Objects (%) [3]: 1%
Population Membrane Permeable-Phenotype (%) [3]: 8%
Population Mitochondria Different-Phenotype (%) [3]: 0%
Population Mitotic Cells (%) [3]: 30%
Population Normal (%) [3]: 98%
Population Pyknosed Nuclei (%) [3]: 6%
Population Tubulin-Different-Phenotype (%) [3]: 1%
Total Cell Count [3]: 215
Population Apoptotic (%) [4]: 100%
Population Fragmented Nuclei (%) [4]: 22%
Population Healthy Nuclei (%) [4]: 75%
Population Hoechst High Intensity Objects (%) [4]: 0%
Population Membrane Permeable-Phenotype (%) [4]: 6%
Population Mitochondria Different-Phenotype (%) [4]: 6%
Population Mitotic Cells (%) [4]: 0%
Population Normal (%) [4]: 100%
Population Pyknosed Nuclei (%) [4]: 2%
Total Cell Count [4]: 84
Population Apoptotic (%) [5]: 76%
Population Fragmented Nuclei (%) [5]: 18%
Population Healthy Nuclei (%) [5]: 73%
Population Hoechst High Intensity Objects (%) [5]: 2%
Population Membrane Permeable-Phenotype (%) [5]: 3%
Population Mitochondria Different-Phenotype (%) [5]: 2%
Population Mitotic Cells (%) [5]: 23%
Population Normal (%) [5]: 97%
Population Pyknosed Nuclei (%) [5]: 7%
Population Tubulin-Different-Phenotype (%) [5]: 2%
Total Cell Count [5]: 341
Population Apoptotic (%) [6]: 92%
Population Fragmented Nuclei (%) [6]: 14%
Population Healthy Nuclei (%) [6]: 78%
Population Hoechst High Intensity Objects (%) [6]: 1%
Population Membrane Permeable-Phenotype (%) [6]: 7%
Population Mitotic Cells (%) [6]: 7%
Population Normal (%) [6]: 98%
Population Tubulin-Different-Phenotype (%) [6]: 4%
Total Cell Count [6]: 185
Population Apoptotic (%) [7]: 86%
Population Fragmented Nuclei (%) [7]: 31%
Population Healthy Nuclei (%) [7]: 62%
Population Hoechst High Intensity Objects (%) [7]: 2%
Population Membrane Permeable-Phenotype (%) [7]: 5%
Population Mitochondria Different-Phenotype (%) [7]: 1%
Population Mitotic Cells (%) [7]: 13%
Population Normal (%) [7]: 97%
Population Pyknosed Nuclei (%) [7]: 6%
Population Tubulin-Different-Phenotype (%) [7]: 2%
Total Cell Count [7]: 240
Population Apoptotic (%) [8]: 100%
Population Fragmented Nuclei (%) [8]: 16%
Population Healthy Nuclei (%) [8]: 80%
Population Hoechst High Intensity Objects (%) [8]: 0%
Population Membrane Permeable-Phenotype (%) [8]: 3%
Population Mitochondria Different-Phenotype (%) [8]: 4%
Population Mitotic Cells (%) [8]: 0%
Population Normal (%) [8]: 100%
Population Pyknosed Nuclei (%) [8]: 2%
Population Tubulin-Different-Phenotype (%) [8]: 3%
Total Cell Count [8]: 103
Population Apoptotic (%) [9]: 74%
Population Fragmented Nuclei (%) [9]: 14%
Population Healthy Nuclei (%) [9]: 78%
Population Hoechst High Intensity Objects (%) [9]: 1%
Population Membrane Permeable-Phenotype (%) [9]: 2%
Population Mitochondria Different-Phenotype (%) [9]: 2%
Population Mitotic Cells (%) [9]: 25%
Population Normal (%) [9]: 98%
Population Pyknosed Nuclei (%) [9]: 6%
Population Tubulin-Different-Phenotype (%) [9]: 2%
Total Cell Count [9]: 484
Population Apoptotic (%) [10]: 81%
Population Fragmented Nuclei (%) [10]: 13%
Population Healthy Nuclei (%) [10]: 76%
Population Membrane Permeable-Phenotype (%) [10]: 5%
Population Mitotic Cells (%) [10]: 18%
Population Pyknosed Nuclei (%) [10]: 10%
Population Tubulin-Different-Phenotype (%) [10]: 1%
Total Cell Count [10]: 253
Population Apoptotic (%) [11]: 90%
Population Fragmented Nuclei (%) [11]: 23%
Population Healthy Nuclei (%) [11]: 70%
Population Hoechst High Intensity Objects (%) [11]: 1%
Population Membrane Permeable-Phenotype (%) [11]: 5%
Population Mitochondria Different-Phenotype (%) [11]: 1%
Population Mitotic Cells (%) [11]: 10%
Population Normal (%) [11]: 98%
Population Pyknosed Nuclei (%) [11]: 6%
Population Tubulin-Different-Phenotype (%) [11]: 2%
Total Cell Count [11]: 333
Population Apoptotic (%) [12]: 100%
Population Fragmented Nuclei (%) [12]: 17%
Population Healthy Nuclei (%) [12]: 74%
Population Hoechst High Intensity Objects (%) [12]: 0%
Population Membrane Permeable-Phenotype (%) [12]: 3%
Population Mitochondria Different-Phenotype (%) [12]: 6%
Population Mitotic Cells (%) [12]: 0%
Population Normal (%) [12]: 100%
Population Pyknosed Nuclei (%) [12]: 7%
Total Cell Count [12]: 152
